Calls of active or inactive are those of the source. No cut-off for these calls is given here. Where a SMILES comes first, the peptide text is derived from it. [ ]: non-standard residue; d: D form. pY = N[C@@H](Cc1ccc(OP(=O)(O)O)cc1)C(=O)O
Key:
[1] = (§1) Inhibition of human plasma alpha-thrombin assessed as spectrozyme TH hydrolysis preincubated for 10 mins by spectrophotometric analysis; assay type: cell-free
How it was run: (§2)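 Human plasma α-thrombin (5 nM final) with inhibitor (1−900 μM final) in 20 mM Tris-HCl pH 7.4, 100 mM NaCl, 2.5 mM CaCl2, 0.1% PEG8000, PEG20000-coated cuvettes, 10 min. Spectrozyme TH then added (30 μM final). Initial rate from A405 increase. Residual activity fitted by logistic equation with floating Hill slope, Y0, YM to give IC50.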

[2] = target: Coagulation factor X (Homo sapiens) (UniProt P00742); assay: Inhibition of human factor 10a at 365 uM
Homo sapiens [3] = organism: Homo sapiens; assay: Inhibition of human plasma alpha-thrombin assessed as spectrozyme TH hydrolysis at 1 to 900 uM preincubated for 10 mins by spectrophotometric analysis relative to control; assay type: cell-free; how it was run: as §2
Prothrombin = Prothrombin (Homo sapiens, UniProt P00734); assay: Binding affinity to thrombin exosite-2 (unknown origin)
Homo sapiens [4] = organism: Homo sapiens; assay: as §1; assay type: cell-free; how it was run: as §2
Homo sapiens [5] = organism: Homo sapiens; assay: Binding affinity to human plasma alpha-thrombin exosite-2 using spectrozyme TH as substrate after overnight incubation at 25 degC by spectrophotometric analysis; assay type: cell-free

Coagulation factor X (Homo sapiens), sequence (P00742 41-179 limits assumed): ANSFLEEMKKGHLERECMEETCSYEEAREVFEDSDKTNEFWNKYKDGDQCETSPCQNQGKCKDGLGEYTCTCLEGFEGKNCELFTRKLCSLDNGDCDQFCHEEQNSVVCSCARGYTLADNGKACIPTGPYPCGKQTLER
Coagulation factor X (Homo sapiens), sequence (P00742 235-488 limits assumed): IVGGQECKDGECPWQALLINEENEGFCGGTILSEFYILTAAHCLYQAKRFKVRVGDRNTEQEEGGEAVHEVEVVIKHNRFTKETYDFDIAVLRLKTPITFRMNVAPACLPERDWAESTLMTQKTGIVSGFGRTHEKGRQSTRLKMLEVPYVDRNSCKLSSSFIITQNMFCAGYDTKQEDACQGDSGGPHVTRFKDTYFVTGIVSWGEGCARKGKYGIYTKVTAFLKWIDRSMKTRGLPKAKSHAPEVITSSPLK

Compound | IC50 ([1]; read-out: IC50) [µM] | IC50 ([1]; read-out: pIC50 (converted)) [µM] | inhibition [2] | Efficacy (Homo sapiens [3]) [%] | K (Prothrombin) [µM] | inhibition (Homo sapiens [4]) | K (Homo sapiens [5]) [µM]
CCOC(=O)c1c(COc2cc3c(C(=O)O)c(C)oc3cc2OC)oc2cc(OC)c(OCc3oc4cc(OC)c(OS(=O)(=O)O)cc4c3C(=O)OCC)cc12 | 66 | 66.1 | inactive | 49 | – | – | –
C=CCOC(=O)c1c(C)oc2cc(OC)c(OCc3oc4cc(OC)c(OCc5oc6cc(OC)c(OS(=O)(=O)O)cc6c5C(=O)OCC)cc4c3C(=O)OCC)cc12 | 31 | 30.9 | – | 53 | – | – | –
CCOC(=O)c1c(C)oc2cc(OC)c(OCc3oc4cc(OC)c(OCc5oc6cc(OC)c(OS(=O)(=O)O)cc6c5C(=O)OC(C)(C)C)cc4c3C(=O)OCC)cc12 | 165 | 166 | inactive | 94 | – | – | –
CCOC(=O)c1c(COc2cc3c(C(=O)OCC)c(COc4cc5c(C(=O)O)c(C)oc5cc4OC)oc3cc2OC)oc2cc(OC)c(O)cc12 | > 500 | – | inactive | – | – | – | –
CCOC(=O)c1c(C)oc2cc(OC)c(OCc3oc4cc(OC)c(OCc5oc6cc(OS(=O)(=O)O)c(OC)cc6c5C(=O)OCC)cc4c3C(=O)OCC)cc12 | 154 | 155 | – | 91 | – | – | –
CCOC(=O)c1c(C)oc2cc(OC)c(OCc3oc4cc(OC)c(OCc5oc6cc(OC)c(OCc7oc8cc(OC)c(OS(=O)(=O)O)cc8c7C(=O)OCC)cc6c5C(=O)OCC)cc4c3C(=O)OCC)cc12 | 158 | 158 | – | – | – | – | –
CC(C)C[C@H](NC(=O)[C@H](CC(=O)O)NC(=O)[C@H](CC(=O)O)NC(=O)[C@H](CCC(=O)O)NC(=O)[C@@H]1CCCN1C(=O)[C@H](Cc1ccc(OP(=O)(O)O)cc1)NC(=O)[C@H](CC(C)C)NC(=O)[C@H](CO)NC(=O)[C@H](CC(=O)O)NC(=O)[C@H](Cc1ccc(OP(=O)(O)O)cc1)NC(=O)[C@H](CCC(=O)O)NC(=O)[C@@H](NC(=O)[C@H](CCC(=O)O)NC(=O)[C@H](C)NC(=O)[C@@H]1CCCN1C(=O)[C@H](Cc1cnc[nH]1)NC(=O)[C@H](CCC(=O)O)NC(=O)[C@@H]1CCCN1C(=O)[C@H](CCCNC(=N)N)NC(=O)[C@@H](N)C(C)C)[C@@H](C)O)C(=O)O (H-VRPEHPAETE[pY]DSL[pY]PEDDL-OH) | – | – | – | – | 0.6 | – | –
N=C(N)NCCC[C@H](NC(=O)[C@@H]1CCCN1C(=O)[C@H](N)Cc1ccccc1)C(=O)CCl | – | – | – | – | – | Active | –
CCOC(=O)c1c(C)oc2cc(OC)c(OCc3oc4cc(OC)c(OCc5oc6cc(OC)c(OCc7oc8cc(OC)c(OS(=O)(=O)C(C)(C)C)cc8c7C(=O)OCC)cc6c5C(=O)OCC)cc4c3C(=O)OCC)cc12 | – | – | inactive | – | – | – | –
O=C(O)C1=C[C@H](O)[C@@H](OS(=O)(=O)O)[C@H](O[C@H]2[C@H](O)[C@@H](NS(=O)(=O)O)[C@@H](O[C@H]3[C@H](O)[C@@H](OS(=O)(=O)O)[C@H](O[C@H]4[C@H](O)[C@@H](NS(=O)(=O)O)[C@@H](O[C@H]5[C@H](O)[C@@H](OS(=O)(=O)O)[C@H](O[C@H]6[C@H](O)[C@@H](NS(=O)(=O)O)[C@@H](O[C@H]7[C@H](O)[C@@H](OS(=O)(=O)O)[C@H](O[C@H]8[C@H](O)[C@@H](NS(=O)(=O)O)[C@@H](O)O[C@@H]8COS(=O)(=O)O)O[C@H]7COS(=O)(=O)O)O[C@@H]6COS(=O)(=O)O)O[C@H]5COS(=O)(=O)O)O[C@@H]4COS(=O)(=O)O)O[C@H]3COS(=O)(=O)O)O[C@@H]2COS(=O)(=O)O)O1 | – | – | – | – | – | – | 2.7
CCOC(=O)c1c(C)oc2cc(OC)c(OCc3oc4cc(OC)c(OCc5oc6cc(OC)c(OS(=O)(=O)O)cc6c5C(=O)OC)cc4c3C(=O)OCC)cc12 | 2 | 2.04 | inactive | 39 | – | – | –
CCOC(=O)c1c(C)oc2cc(OC)c(OCc3oc4cc(OC)c(OCc5oc6cc(OCC)c(OS(=O)(=O)O)cc6c5C(=O)OCC)cc4c3C(=O)OCC)cc12 | 5.8 | 5.89 | inactive | 43 | – | – | –
CCOC(=O)c1c(C)oc2cc(OC)c(OCc3oc4cc(OC)c(OCc5oc6cc(OC)c(OS(=O)(=O)O)cc6c5C(=O)OCCOC)cc4c3C(=O)OCC)cc12 | > 500 | – | inactive | – | – | – | –
CCOC(=O)c1c(C)oc2cc(OC)c(OCc3oc4cc(OC)c(OCc5oc6cc(OC(C)C)c(OS(=O)(=O)O)cc6c5C(=O)OCC)cc4c3C(=O)OCC)cc12 | 99 | 100 | inactive | 26 | – | – | –

— ChEMBL document CHEMBL2396594, “Designing allosteric regulators of thrombin. Exosite 2 features multiple subsites that can be targeted by sulfated small molecules for inducing inhibition” (J Med Chem, 2013)
